Compound activity as filed in PubChem.
Shown are actives, neighbours in structure and some others; about 1.6% of the full set was active somewhere.
GSTO1 counter: counter-screen for RBBP9 inhibitors: inhibitors of human GSTO1; actives 1.1% (n = 300,000); recombinant GSTO1, activity-based probe fluorescence polarization; inhibition, % at 5.96 µM; P78417; AID 1974;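 active = inhibition above the campaign mean inhibition plus 3 SD, cut at about 35% in these data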;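 note: 0% = GSTO1-1 with DMSO and 100% = wells lacking GSTO1-1 enzyme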
UBC9 SUMO inh: inhibitors of human SUMOylation (UBC9); P63279; HTRF SUMOylation assay, SAE1/SAE2 + UBC9, in vitro; inhibition, % at 35 µM; actives 0.36% (n = 290,000); in the data active = inhibition above about 50%, passing the limit was not always enough; inconclusive = no clear call, values can overlap the other calls
PAD4 FP inh: PAD4 (human) enzyme inhibition | Q9UM07 | inhibition, % at 6.36 µM | actives 0.41% (n = 330,000) | recombinant PAD4, RCA probe fluorescence polarization;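 active = percent inhibition above a cutoff equal to the mean of all tested compounds plus 3 SD, cut at about 15% in these data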;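 note: 0% = PAD4 with RCA probe and DMSO and 100% = probe without PAD4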
GASC-1 inh: inhibitors of human GASC-1 (JMJD2C) demethylase; actives 0.069% (n = 330,000); GST-JMJD2C(1-420) H3K9me3 demethylation, DELFIA europium; AID 2099; inhibition, % at 2.35 µM; Q9H3R0;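 active = more than half of a compound's replicate wells show inhibition beyond 50%, single wells judged on their own value; inconclusive = some, but no more than half, of replicates pass 50% inhibition; inactive = no replicate passes 50% inhibition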;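 note: signal counts dimethyl H3K9 product captured on neutravidin plate; 0% = median of DMSO wells and 100% = 0.3 times that DMSO median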
TDP2 absorb: blocks human TDP2 phosphodiesterase activity. O95551. recombinant TDP2, T5PNP hydrolysis, p-nitrophenol absorbance 415 nm. inhibition, % at 12.8 µM. actives 0.34% (n = 370,000);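 active = inhibition above the mean of all tested compounds plus 3 SD, set per campaign, cut at about 25% in these data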;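 note: 0% = DMSO with enzyme and 100% = buffer with substrate but no TDP2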
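System – recombinant human TDP2 · Amount – 120 nM TDP2 per well · Buffer or medium – Mg2+-containing Tris-HCl buffer, pH 7.5 · Reagent – T5PNP substrate, 5 mM · Dosing – 12.8 µM single point, 1% DMSO · Incubation – 2 h at 37 °C · Measured by – epi absorbance · Read-out basis – percent inhibition · Benchmarks – high control without enzyme, low control DMSO plus TDP2 · Repeats – singlicate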
Apaf-1 inh: inhibitors of human Apaf-1 apoptosome; O14727; reconstituted apoptosome caspase-3 activity, DEVD-Rh110 fluorescence; inhibition, % at 20 µM; actives 0.71% (n = 330,000); AID 489030; active = inhibition of at least 40% at 20 µM;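 note: plate controls were DMSO wells for no effect and DEVD-CHO caspase inhibitor wells for full effect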
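Assay system: Apoptosome proteins | Medium: pH 7.5 Hepes buffer with CHAPS, BSA, DTT | Also added: Cytochrome c and DEVD-Rh110 substrate | Times: 30 min plus 50 min, RT | Detection: Rhodamine 110 fluorescence at Ex 480/Em 540 nm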
GSTO1 inh conf: GSTO1 (human) inhibition, confirmation | shares compounds with GSTO1 counter | recombinant GSTO1, probe fluorescence polarization | inhibition, % at 5.96 µM | actives 54% (n = 2,400) | AID 2176;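 active = inhibition above the primary screen's cutoff, its mean inhibition plus 3 SD, cut at about 35% in these data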;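 note: loss of polarization as inhibitors block binding of rhodamine sulfonate ester activity probe; 0% = GSTO1 with DMSO and 100% = wells lacking GSTO1 enzyme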
PAD4 FP conf: confirmation of human PAD4 inhibitors; shares compounds with PAD4 FP inh; actives 28% (n = 1,200); inhibition, % at 6.36 µM; AID 488796; recombinant PAD4, RCA probe fluorescence polarization;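 active = mean inhibition across replicates above the hit cutoff set by the earlier primary screen, cut at about 15% in these data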;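 note: inhibitors block active-site labeling by the probe so polarization falls; 0% = PAD4 with probe and DMSO and 100% = probe without PAD4 enzyme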
Apaf-1 inh conf: confirmation of Apaf-1 inhibitors. shares compounds with Apaf-1 inh. reconstituted apoptosome, caspase-3 DEVD-Rh110 fluorescence. inhibition, % at 20 µM. actives 25% (n = 1,800);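 active = mean inhibition of at least 40% at 20 µM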;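 note: plate controls were DMSO wells for no effect and DEVD-CHO caspase inhibitor control wells for full effect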
Rh110 quench: counter-screen for Apaf-1 inhibitors: fluorescence interference | 1,800 tested, under 10 active | shares compounds with Apaf-1 inh | activation (fluorescence interference), % at 20 µM | Rh110 fluorescence interference, quenched caspase reaction;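 active = signal rise of 40% or more at 20 µM, treated as a fluorescence artifact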
Apaf1 inh interf: shows fluorescence interference in the Apaf-1 inhibitor assay format; fluorescence interference counterscreen, Apaf-1 assay format; 460 tested, under 10 active; AID 588538; shares compounds with Apaf-1 inh; IC50, µM; call rule not given here
Active calls of the source: *; ? = inconclusive; nt = no result given.

SMILES	GSTO1 counter	UBC9 SUMO inh	PAD4 FP inh	GASC-1 inh	TDP2 absorb	Apaf-1 inh	GSTO1 inh conf	Apaf-1 inh conf	Rh110 quench	others
O=C(O)CCNc1cc(N2CCN(C(=O)c3ccco3)CC2)c2noc3c2c1C(=O)c1ccccc1-3	63*	-19	21*	-8	38*	81*	75*	73*	1	PAD4 FP conf=-46;Apaf1 inh interf=13*
N#C/C(=C(/O)COC(=O)CSc1ccc(Cl)cc1)c1nc2ccccc2[nH]1	9	3	-2	23	-4	15	nt	nt	nt
CC1CN(Cc2c(O)ccc3c2oc(=O)c2ccccc23)CC(C)O1 (stereo not drawn)	42*	34	-6	54*	0	44*	46*	37	7
COc1ccc(CN(CCN2CCOCC2)C(=O)c2ccc(F)cc2F)cc1OC	nt	nt	nt	nt	15	nt	nt	nt	nt
C=CCN(CC#CC1=CCCCC1)CC1CC1	nt	nt	nt	nt	-6	nt	nt	nt	nt
CC1=NN(c2ccc(C)cc2C)C(=O)C1C(c1ccccc1)C1C(=O)N(c2ccc(C)cc2C)N=C1C (stereo not drawn)	44*	38	13	38	nt	67*	9	30	5
O=C(NCCO)c1ccc2nc(-c3ccco3)c(-c3ccco3)nc2c1	75*	?	30*	-2	47*	78*	57*	23	1	PAD4 FP conf=-5
CC(=O)NC(C)C(=O)N1CCCC1C(=O)N1CCCC1C(=O)NC(C)C(=O)NC1C(=O)NC(CC(C)C)C(=O)NC2CCCCNC(=O)CCC(C(=O)NC(Cc3ccc(O)cc3)C(=O)O)NC(=O)C3CCC(=O)OCC(NC(=O)C4CCCN4C(=O)C(Cc4c[nH]c5ccccc45)NC2=O)C(=O)NC(CC(=O)OC1C)C(=O)NC(Cc1c[nH]c2ccccc12)C(=O)N3 (stereo not drawn)	nt	nt	nt	nt	-5	nt	nt	nt	nt
Cc1c[nH]c2cccc(-c3ccc(OCc4ccccc4)cc3)c12	nt	nt	nt	nt	5	nt	nt	nt	nt
Cn1c(=O)c2cc(NCc3ccccc3)nnc2n(C)c1=O	81*	88	31*	8	75*	94*	16	7	0	PAD4 FP conf=2
C[C@@H]1ON(C)[C@H]2C[C@H]3c4[nH]c5c(-c6ccccc6F)cccc5c4CCN3C[C@@H]12	nt	nt	nt	nt	-2	nt	nt	nt	nt
O=C1C(NS(=O)(=O)c2cccs2)=C(N2CCN(c3cccc(C(F)(F)F)c3)CC2)C(=O)c2ccccc21	48*	53	-9	5	6	48*	14	26	10
CC(=O)Oc1ccc(/C=C2/C(=O)N(c3ccccc3)N=C2C)cc1	52*	32	54*	24	71*	91*	14	12	-2	PAD4 FP conf=0
CCc1ccc(S(=O)(=O)/N=C2\C=C(Nc3ccc(C(=O)O)cc3)C(=O)c3ccccc32)cc1	94*	?	69*	3	72*	96*	91*	89*	0	Apaf1 inh interf=>100
Cc1ccc(NC(=O)OC2CCC23CCCCC3)cc1 (stereo not drawn)	nt	nt	nt	nt	-3	nt	nt	nt	nt
CCOc1cccc(CNc2ccc(O)cc2)c1OCc1ccccc1Cl	77*	25	1	7	13	97*	5	26	8
C=Cc1c(C)c2cc3[nH]c(cc4nc(cc5nc(cc1[nH]2)C(C)=C5CCC(=O)O)C(CCC(=O)O)=C4C)c(C)c3C=C	89*	nt	24*	13	13	11	82*	nt	nt	PAD4 FP conf=3
O=C1C(NS(=O)(=O)c2ccc(Cl)cc2)=C(N2CCCCC2)C(=O)c2ccccc21	48*	46	-11	9	1	72*	27	42*	7	Apaf1 inh interf=>100
CN1C(=O)c2cc(NC(=O)c3ccc(F)cc3)ccc2OC[C@H]2O[C@H](CC(=O)NC3CCC3)CC[C@H]21	nt	nt	nt	nt	2	nt	nt	nt	nt
